Test results taken from ChEMBL document CHEMBL3526063, “Metabolism and pharmacokinetics of JM6 in mice: JM6 is not a prodrug for Ro-61-8048” (Drug Metab Dispos, 2012).

Experiments:
[1] = target: Kynurenine 3-monooxygenase (Homo sapiens, UniProt O15229); assay: Inhibition of human KMO assessed as 3-hydroxykynurenine formation preincubated for 5 mins using 100 uM kynurenine as substrate by LC-MS/MS analysis
Outline: (§1)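 Liver mitochondrial KMO preparation (mouse C57 BL/6J, rat Wistar, human) at 0.3 mg protein/mL in 100 mM potassium phosphate pH 7.4 with 200 µM NADPH, 0.4 U/mL G6PDH, 3 mM glucose 6-phosphate. Compound pre-incubated 5 min at 25°C, then 100 µM kynurenine added; 40 min (rodent) or 60 min (human). Stopped with TCA; 3-hydroxykynurenine by LC-MS/MS. IC50 from 8-point 3-fold dilutions (top 3 or 30 µM), triplicates, n≥2 runs.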

[2] = Tmax in C57BL/6N mouse treated with JM6 (containing <0.4% Ro-61-8048) at 9 mg/kg, po and Ro-61-8048 at 1 mg/kg, po drugs administered via gavage by LC-MS/MS analysis; type: ADME, organism-based; conditions: in vivo
Outline: (§2)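 Male C57BL/6N mice dosed by oral gavage (10 mL/kg) as fine suspensions in 10% hydroxypropyl-β-cyclodextrin in 50 mM phosphate buffer pH 7; dose formulations verified by LC-MS/MS. Plasma analysed by LC-MS/MS; composite non-compartmental parameters from mean concentrations (n=3 per time point), C0 set to zero. %F = dose-normalised po AUCinf over dose-normalised iv AUCinf, only within linear range.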

[3] = Metabolic stability in rat plasma assessed as half life at 5 uM after 10 to 1440 mins by LC-MS/MS analysis; type: ADME, cell-free
[4] = AUClast in C57BL/6N mouse treated with JM6 (containing <0.4% Ro-61-8048) at 25 mg/kg, po and Ro-61-8048 at 0.05 mg/kg, po drugs administered via gavage by LC-MS/MS analysis; type: ADME, organism-based; parameters: dose 25 mg/kg, route oral, time 0 - last; conditions: plasma
Outline: (§3)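 Male C57BL/6N mice were dosed by oral gavage at 10 mL/kg with a fine suspension in 10% hydroxypropyl-β-cyclodextrin in 50 mM phosphate buffer, pH 7. Plasma was taken at non-serial time points (n=3 per time point), extracted with 0.1% formic acid in acetonitrile containing diclofenac as internal standard, and quantified by UPLC-MS/MS. Composite non-compartmental parameters came from mean concentrations; AUClast by linear trapezoid, kel from at least three terminal points.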

[5] = Metabolic stability in human liver microsomes assessed as half life at 5 uM after 5 to 40 mins by LC-MS/MS analysis; type: ADME
[6] = Tmax in C57BL/6N mouse treated with JM6 (containing <0.4% Ro-61-8048) at 10 mg/kg, po and Ro-61-8048 at 0.05 mg/kg, po drugs administered via gavage by LC-MS/MS analysis; type: ADME, organism-based; conditions: in vivo; outline: as §2
Mus musculus [7] = assay: Dose normalised AUC in C57BL/6N mouse treated with JM6 (containing <0.4% Ro-61-8048) at 25 mg/kg, po and Ro-61-8048 at 0.05 mg/kg, po drugs administered via gavage by LC-MS/MS analysis; type: ADME, organism-based; conditions: in vivo; outline: as §3
[8] = target: Kynurenine 3-monooxygenase (Rattus norvegicus, UniProt O88867); assay: Inhibition of Wistar rat KMO assessed as 3-hydroxykynurenine formation preincubated for 5 mins using 100 uM kynurenine as substrate by LC-MS/MS analysis; outline: as §1
Chain of Kynurenine 3-monooxygenase (Rattus norvegicus, UniProt O88867) (O88867 whole entry): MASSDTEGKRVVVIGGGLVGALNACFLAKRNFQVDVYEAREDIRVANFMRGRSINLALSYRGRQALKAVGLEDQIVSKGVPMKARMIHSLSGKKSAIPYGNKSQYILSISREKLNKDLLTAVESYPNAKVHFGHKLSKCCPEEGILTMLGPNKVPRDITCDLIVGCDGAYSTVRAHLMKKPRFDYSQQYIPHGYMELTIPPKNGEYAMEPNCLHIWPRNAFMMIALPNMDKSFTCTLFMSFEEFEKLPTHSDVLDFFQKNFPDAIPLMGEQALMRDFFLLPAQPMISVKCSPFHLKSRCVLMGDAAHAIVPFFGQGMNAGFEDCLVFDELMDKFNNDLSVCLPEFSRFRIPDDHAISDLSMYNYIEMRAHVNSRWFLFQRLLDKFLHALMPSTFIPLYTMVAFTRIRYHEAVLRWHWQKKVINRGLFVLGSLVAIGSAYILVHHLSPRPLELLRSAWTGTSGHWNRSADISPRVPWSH

[9] = Metabolic stability in mouse plasma assessed as half life at 5 uM after 10 to 1440 mins by LC-MS/MS analysis; type: ADME, cell-free
[10] = Tmax in C57BL/6N mouse treated with JM6 (containing <0.4% Ro-61-8048) at 9.5 mg/kg, po and Ro-61-8048 at 0.05 mg/kg, po drugs administered via gavage by LC-MS/MS analysis; type: ADME, organism-based; conditions: in vivo, in the assay text read “0.5 mg/kg” for “0.05 mg/kg”; outline: as §2
MDR1 [11] = assay: Apparent permeability from basolateral to apical side in MDCK2-MDR1 cells at 10 uM after 1 hr by LC-MS/MS analysis; type: ADME, cell-based, Canis lupus familiaris, MDCK-II; conditions: dog, MDCK-MDR1
Outline: (§4)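 MDCKII wild-type or MDR1 monolayers were grown 3 days on Transwells after seeding at 2×10^5 cells/well. Compound at 10 µM in HBSS with 25 mM HEPES, pH 7.4, was added apically or basolaterally in duplicate, with Lucifer Yellow as an integrity marker (wells above 100 nm/s rejected).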

[12] = Metabolic stability in human plasma assessed as half life at 5 uM after 10 to 1440 mins by LC-MS/MS analysis; type: ADME, cell-free
[13] = Apparent permeability from apical to basolateral side in MDCK2 cells at 10 uM after 1 hr by LC-MS/MS analysis; type: ADME, cell-based, Canis lupus familiaris, MDCK-II; conditions: dog; outline: as §4
[14] = AUC(infinity) in C57BL/6N mouse treated with JM6 (containing <0.4% Ro-61-8048) at 10 mg/kg, po and Ro-61-8048 at 0.05 mg/kg, po drugs administered via gavage by LC-MS/MS analysis; type: ADME, organism-based; parameters: dose 10 mg/kg, route oral, time infinity; conditions: plasma; outline: as §3
[15] = Apparent permeability from basolateral to apical side in MDCK2 cells at 10 uM after 1 hr by LC-MS/MS analysis; type: ADME, cell-based, Canis lupus familiaris, MDCK-II; conditions: dog; outline: as §4
[16] = Hepatic extraction ratio in mouse Hepatocyte at 1 uM after 10 to 90 mins by LC-MS/MS analysis; type: ADME, cell-based; conditions: hepatocytes, read-out: ERH
Mus musculus [17] = assay: Dose normalised AUC in C57BL/6N mouse treated with JM6 (containing <0.4% Ro-61-8048) at 10 mg/kg, po and Ro-61-8048 at 0.05 mg/kg, po drugs administered via gavage by LC-MS/MS analysis; type: ADME, organism-based; conditions: in vivo; outline: as §3
[18] = Cmax in C57BL/6N mouse treated with JM6 (containing <0.4% Ro-61-8048) at 9 mg/kg, po and Ro-61-8048 at 1 mg/kg, po drugs administered via gavage by LC-MS/MS analysis; type: ADME, organism-based; parameters: dose 9 mg/kg, route oral; conditions: in vivo; outline: as §3
[19] = AUC(infinity) in C57BL/6N mouse treated with JM6 (containing <0.4% Ro-61-8048) at 9 mg/kg, po and Ro-61-8048 at 1 mg/kg, po drugs administered via gavage by LC-MS/MS analysis; type: ADME, organism-based; parameters: dose 9 mg/kg, time infinity, route oral; conditions: plasma; outline: as §3
[20] = Half life in C57BL/6N mouse treated with JM6 (containing <0.4% Ro-61-8048) at 9 mg/kg, po and Ro-61-8048 at 1 mg/kg, po drugs administered via gavage by LC-MS/MS analysis; type: ADME, organism-based; conditions: in vivo; outline: as §3
[21] = Half life in C57BL/6N mouse treated with JM6 (containing <0.4% Ro-61-8048) at 9.5 mg/kg, po and Ro-61-8048 at 0.05 mg/kg, po drugs administered via gavage by LC-MS/MS analysis; type: ADME, organism-based; conditions: in vivo, in the assay text read “0.5 mg/kg” for “0.05 mg/kg”; outline: as §3
MDR1 [22] = assay: Apparent permeability from apical to basolateral side in MDCK2-MDR1 cells at 10 uM after 1 hr by LC-MS/MS analysis; type: ADME, cell-based, Canis lupus familiaris, MDCK-II; conditions: dog, MDCK-MDR1; outline: as §4
Liver = assay: Metabolic stability in mouse liver microsomes assessed as half life at 1 uM after 5 to 40 mins by LC-MS/MS analysis
[23] = AUClast in C57BL/6N mouse at 0.05 mg/kg, po administered via gavage by LC-MS/MS analysis; type: ADME, organism-based; parameters: time 0 - last, dose 0.05 mg/kg, route oral; conditions: plasma; outline: as §3
[24] = Cmax in mouse at 25 mg/kg/day, po; type: ADME, organism-based; parameters: dose 25 mg/kg/day, route oral; conditions: in vivo

Chain of Kynurenine 3-monooxygenase (Homo sapiens, UniProt O15229) (O15229 whole entry): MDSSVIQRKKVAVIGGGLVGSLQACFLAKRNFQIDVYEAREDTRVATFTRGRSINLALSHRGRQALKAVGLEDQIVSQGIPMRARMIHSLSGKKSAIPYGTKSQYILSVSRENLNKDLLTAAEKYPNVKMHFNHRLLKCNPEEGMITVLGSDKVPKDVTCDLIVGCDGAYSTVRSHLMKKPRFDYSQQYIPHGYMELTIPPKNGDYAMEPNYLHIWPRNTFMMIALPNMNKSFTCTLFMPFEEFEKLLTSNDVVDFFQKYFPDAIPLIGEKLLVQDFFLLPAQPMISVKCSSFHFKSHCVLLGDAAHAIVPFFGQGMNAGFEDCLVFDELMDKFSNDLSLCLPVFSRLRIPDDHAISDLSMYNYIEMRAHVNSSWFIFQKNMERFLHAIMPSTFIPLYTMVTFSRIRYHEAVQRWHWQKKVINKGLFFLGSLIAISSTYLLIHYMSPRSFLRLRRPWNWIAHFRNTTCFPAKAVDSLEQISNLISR

IC50 [1] [µM]	Tmax [2] [min]	half-life at 5 µM [3] [min]	AUC(0-t) [4] [µM·h]	half-life at 5 µM [5] [min]	Tmax [6] [min]	AUC/dose (Mus musculus [7]) [nM·kg·h/mg]	IC50 [8] [µM]	half-life at 5 µM [9] [min]	Tmax [10] [min]	Papp B→A at 1 h, 10 µM (MDR1 [11]) [×10⁻⁶ cm/s]	half-life at 5 µM [12] [min]	AUC(0-inf) [14] [µM·h]	hepatic extraction ratio at 1 µM [16]	AUC/dose (Mus musculus [17]) [nM·kg·h/mg]	Cmax [18] [nM]	AUC(0-inf) [19] [µM·h]	half-life [20] [min]	half-life [21] [min]	Papp A→B at 1 h, 10 µM (MDR1 [22]) [×10⁻⁶ cm/s]	SMILES	also measured
11	30	> 1440	4.8	> 97	30	190	7.1	> 1440	30	43	> 1440	1.3	0.83	130	1000	1.1	42	54	0.72	COc1ccc(S(=O)(=O)Nc2nc(-c3cccc([N+](=O)[O-])c3)c(CN3CCCCC3)s2)cc1OC	Papp ([13]; mdck-ii, 1 h, 10 µM): 4.7 ×10⁻⁶ cm/s; Papp ([15]; mdck-ii, 1 h, 10 µM): 0.53 ×10⁻⁶ cm/s; t1/2 (Liver): 12 min
0.17	30	> 1440	8.4	12	60	180000	0.022	> 1440	30	33	> 1440	5.2	< 0.5	100000	17000	110	264	414	10	COc1ccc(S(=O)(=O)Nc2nc(-c3cccc([N+](=O)[O-])c3)cs2)cc1OC	AUC(0-t) [23]: 4.3 µM·h; Cmax [24]: 280 nM; Papp A→B at 1 h, 10 µM ([13]; MDCK): 17 ×10⁻⁶ cm/s; Papp B→A at 1 h, 10 µM ([15]; MDCK): 13 ×10⁻⁶ cm/s
